Legend:
[1] = Cytotoxicity against HFF after 3 days by MTS assay; assay type: cell-based; conditions: human, HFF cells
HFF = experiment: Antiproliferative activity against HFF after 3 days by Coulter counting analysis; assay type: cell-based; conditions: Homo sapiens, 72 h
In short: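 HFF seeded at 2.5 × 10^4 cells/well and allowed 24 h before compound dilutions in growth medium were added. Cells were incubated 72 h at 37°C, detached with trypsin-EDTA, and viable cells counted with a Coulter Counter in triplicate wells. The mean cell number gave the concentration reducing cell number by 50%.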

[2] = Selectivity index, ratio of CC50 for HFF to EC50 for HSV2 MS infected in HFF
Human alphaherpesvirus 2 [3] = experiment: Antiviral activity against HSV2 MS infected in HFF after 3 days by plaque reduction assay; assay type: functional, organism-based; conditions: Human alphaherpesvirus 2, MS, 72 h
In short: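 Confluent primary HFF monolayers (passage <10), triplicate wells, virus dosed at 20–30 plaques/well. Adsorption was 1 h with rocking every 15 min. Six serial dilutions, top 100 μM, were made in MEM with 2% FBS plus pooled human immunoglobulin. After 3 days, wells were stained with 0.1% crystal violet in 20% methanol and plaques counted microscopically. EC50 was interpolated.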

Human alphaherpesvirus 2 [4] = experiment: Antiviral activity against HSV2 AG-3 harboring TK Q105P mutant gene infected in HFF after 3 days by plaque reduction assay; assay type: functional, organism-based; conditions: Human alphaherpesvirus 2, AG-3, 72 h
In short: (§1)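 Confluent HFF monolayers (passage <10) were infected in triplicate wells at 20–30 plaques per well, with 1 h adsorption and rocking every 15 min. Six serial dilutions (top 100 μM) were made in MEM with 2% FBS and pooled human immunoglobulin. Cells were incubated 3 days and stained with crystal violet. Plaques were counted, and EC50 was interpolated from plaque reduction.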

Human alphaherpesvirus 1 [5] = experiment: Antiviral activity against HSV1 B-2006 harboring frameshift mutation at Q185 in TK infected in HFF after 3 days by plaque reduction assay; assay type: functional, organism-based; conditions: Human alphaherpesvirus 1, B-2006, 72 h; in short: as §1
Human alphaherpesvirus 2 [6] = experiment: Antiviral activity against HSV2 13077 harboring TK R223H mutant gene infected in HFF after 3 days by plaque reduction assay; assay type: functional, organism-based; conditions: Human alphaherpesvirus 2, 13077, 72 h; in short: as §1
Human alphaherpesvirus 2 [7] = experiment: Antiviral activity against HSV2 11680 harboring TK R223H mutant gene infected in HFF after 3 days by plaque reduction assay; assay type: functional, organism-based; conditions: Human alphaherpesvirus 2, 11680, 72 h; in short: as §1
Human alphaherpesvirus 2 [8] = experiment: Antiviral activity against 4'-thioIDU-resistant HSV2 infected in HFF after 3 days by plaque reduction assay; assay type: functional, organism-based; conditions: Human alphaherpesvirus 2, 72 h; in short: as §1
Human alphaherpesvirus 1 [9] = experiment: Antiviral activity against HSV1 DM2.1 harboring frameshift mutation in TK infected in HFF after 3 days by plaque reduction assay; assay type: functional, organism-based; conditions: Human alphaherpesvirus 1, DM2.1, 72 h; in short: as §1
Human alphaherpesvirus 1 [10] = experiment: Antiviral activity against HSV1 PAA5 harboring polymerase R842S mutant gene infected in HFF after 3 days by plaque reduction assay; assay type: functional, organism-based; conditions: Human alphaherpesvirus 1, PAA5, 72 h; in short: as §1
Human alphaherpesvirus 2 [11] = experiment: Selectivity ratio of EC50 for 4'-thioIDU-resistant HSV2 infected in HFF to EC50 for HSV2 MS infected in HFF; assay type: functional
Human alphaherpesvirus 2 [12] = experiment: Antiviral activity against HSV2 harboring frameshift mutation in TK infected in HFF after 3 days by plaque reduction assay; assay type: functional, organism-based; conditions: Human alphaherpesvirus 2, 72 h; in short: as §1
Human alphaherpesvirus 1 [13] = experiment: Antiviral activity against HSV1 E377 infected in HFF after 3 days by plaque reduction assay; assay type: functional, organism-based; conditions: Human alphaherpesvirus 1, E377, 72 h; in short: as §1
Human alphaherpesvirus 2 [14] = experiment: Antiviral activity against HSV2 12247 harboring TK C337Y mutant gene infected in HFF after 3 days by plaque reduction assay; assay type: functional, organism-based; conditions: Human alphaherpesvirus 2, 12247, 72 h; in short: as §1
Human alphaherpesvirus 1 [15] = experiment: Antiviral activity against HSV1 SC16-S1 harboring TK A265T/C336Y mutant gene infected in HFF after 3 days by plaque reduction assay; assay type: functional, organism-based; conditions: Human alphaherpesvirus 1, SC16-S1, 72 h; in short: as §1
Human betaherpesvirus 5 [16] = experiment: Antiviral activity against human cytomegalovirus PFAB300 harboring UL54 L724V mutant gene infected in HFF after 8 to 10 days by plaque reduction assay; assay type: functional, organism-based; conditions: Human betaherpesvirus 5, PFAB300
In short: (§2)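 Plaque reduction in confluent HFF with six serial dilutions (top 100 μM) and no immunoglobulin added. Virus was adsorbed 1 h on triplicate wells. Cells were incubated 8 days, stained with 0.017% neutral red in PBS, and plaques counted. EC50 is the concentration reducing plaque number by 50%.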

Human betaherpesvirus 5 [17] = experiment: Antiviral activity against human cytomegalovirus AD169 infected in HFF after 8 to 10 days by plaque reduction assay; assay type: functional, organism-based; conditions: Human betaherpesvirus 5, AD169
In short: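 Plaque reduction on confluent HFF monolayers in triplicate wells: 1 h adsorption, then six serial compound dilutions (top 100 μM) in MEM with 2% FBS, no immunoglobulin. Incubation was 8 days for HCMV and 10 days for VZV. Plaques were stained with 0.017% neutral red in PBS and counted microscopically. EC50 was interpolated at 50% plaque reduction.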

Human betaherpesvirus 5 [18] = experiment: Antiviral activity against human cytomegalovirus RC314 harboring UL97 K355M mutant gene infected in HFF after 8 to 10 days by plaque reduction assay; assay type: functional, organism-based; conditions: Human betaherpesvirus 5, RC314; in short: as §2
Human betaherpesvirus 5 [19] = experiment: Antiviral activity against human cytomegalovirus 759D100 harboring deletion mutation in UL97 gene and UL54 A987G mutant gene infected in HFF after 8 to 10 days by plaque reduction assay; assay type: functional, organism-based; conditions: Human betaherpesvirus 5, 759D100; in short: as §2
Human betaherpesvirus 5 [20] = experiment: Antiviral activity against human cytomegalovirus 1117 harboring UL54 K513N mutant gene infected in HFF after 8 to 10 days by plaque reduction assay; assay type: functional, organism-based; conditions: Human betaherpesvirus 5, 1117; in short: as §2
Human betaherpesvirus 5 [21] = experiment: Antiviral activity against human cytomegalovirus C8914-6 harboring UL97 I244V, L595F and UL54 L501F mutant gene infected in HFF after 8 to 10 days by plaque reduction assay; assay type: functional, organism-based; conditions: Human betaherpesvirus 5, C8914-6; in short: as §2
Human betaherpesvirus 5 [22] = experiment: Antiviral activity against human cytomegalovirus VR4955 harboring UL54 T700A mutant gene infected in HFF after 8 to 10 days by plaque reduction assay; assay type: functional, organism-based; conditions: Human betaherpesvirus 5, VR4955; in short: as §2
[23] = Antiviral activity against Human herpesvirus 6 GS infected in human HSB2 cells assessed as decrease in viral DNA accumulation after 7 days; assay type: functional, cell-based, Human herpesvirus 6 (strain GS); conditions: Human betaherpesvirus 6A, HSB2, 168 h
In short: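 HSB-2 cells (2 × 10^4/well) in RPMI 1640 with 10% FBS were infected with HHV-6A strain GS, with compound dilutions in triplicate wells, at 37°C for 7 days. Total DNA was denatured and immobilized on nylon. Viral DNA accumulation was measured by digoxigenin-labeled DNA probe hybridization and anti-hapten antibody detection.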

Human gammaherpesvirus 4 = experiment: Antiviral activity against Epstein-Barr virus infected in human Akata cells assessed as decrease in viral DNA accumulation after 72 hrs; assay type: functional, organism-based; conditions: human gammaherpesvirus 4, Akata
In short: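 Latent Akata cells in RPMI 1640 with 10% FBS were induced to productive infection with 50 μg/ml goat anti-human IgG, 4 × 10^4 cells per well, with compound at 100–0.032 μM. After 72 h, NaOH/NaCl denaturation was followed by nylon membrane blotting. Viral DNA was quantified by digoxigenin-labeled probe hybridization and anti-hapten antibody detection.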

Human alphaherpesvirus 3 = experiment: Antiviral activity against VZV Ellan infected in HFF assessed as decrease in viral DNA accumulation after 8 to 10 days; assay type: functional, organism-based; conditions: Human alphaherpesvirus 3, Ellan
Human alphaherpesvirus 1 [24] = experiment: Antiviral activity against HSV1 E377 infected in HFF assessed as decrease in viral DNA accumulation after 3 days; assay type: functional, organism-based; conditions: Human alphaherpesvirus 1, E377, 72 h
Human gammaherpesvirus 8 = experiment: Antiviral activity against Human herpesvirus 8 infected in human BCBL1 cells assessed as decrease in viral DNA accumulation after 7 days; assay type: functional, organism-based; conditions: Human gammaherpesvirus 8, BCBL1, 168 h
In short: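 BCBL1 cells in RPMI 1640 with 10% FBS were induced to lytic replication with phorbol 12-myristate 13-acetate (100 ng/ml final). Compound was tested in triplicate wells up to 100 μM for 7 days at 37°C. Total DNA was purified and viral DNA quantified by TaqMan qPCR. EC50 is the concentration giving 50% reduction of DNA accumulation.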

Human betaherpesvirus 5 [25] = experiment: Antiviral activity against human cytomegalovirus AD169 infected in HFF assessed as decrease in viral DNA accumulation after 8 to 10 days; assay type: functional, organism-based; conditions: Human betaherpesvirus 5, AD169
Human alphaherpesvirus 2 [26] = experiment: Antiviral activity against HSV2 MS infected in HFF assessed as decrease in viral DNA accumulation after 3 days; assay type: functional, organism-based; conditions: Human alphaherpesvirus 2, MS, 72 h

Molecule `Nc1nc(=O)n([C@H]2C[C@H](O)[C@@H](CO)S2)cc1Br` has a CC50 at 72 h [1] greater than 100 µM, an IC50 (HFF) greater than 100 µM and a Ratio CC50/EC50 [2] greater than 6.7. The EC50 (Human alphaherpesvirus 2 [3]) was 15 µM.
Molecule `Nc1nc2c(ncn2COCCO)c(=O)[nH]1` [ACYCLOVIR] has an EC50 (Human alphaherpesvirus 2 [4]) of 4.7 µM, an EC50 (Human alphaherpesvirus 1 [5]) of 4.4 µM and an EC50 (Human alphaherpesvirus 2 [6]) of 4.9 µM. For the same molecule, the CC50 at 72 h [1] was greater than 444 µM, the IC50 (HFF) was greater than 444 µM and the EC50 (Human alphaherpesvirus 2 [7]) was 6.6 µM. The EC50 (Human alphaherpesvirus 2 [8]) was greater than 440 µM, the EC50 (Human alphaherpesvirus 1 [9]) was 12 µM and the EC50 (Human alphaherpesvirus 1 [10]) was 0.011 µM. The “Ratio EC50” value (Human alphaherpesvirus 2 [11]) was greater than 100, the EC50 (Human alphaherpesvirus 2 [12]) was greater than 100 µM and the EC50 (Human alphaherpesvirus 1 [13]) was 0.08 µM. The EC50 (Human alphaherpesvirus 2 [14]) was 9.6 µM, the EC50 (Human alphaherpesvirus 2 [3]) was 3 µM and the EC50 (Human alphaherpesvirus 1 [15]) was 0.6 µM.
`Nc1ccn([C@@H]2S[C@H](CO)[C@@H](O)[C@@H]2O)c(=O)n1` [THIARABINE] gave a CC50 at 72 h [1] greater than 100 µM, a Ratio CC50/EC50 [2] greater than 110 and an EC50 (Human alphaherpesvirus 2 [3]) of 0.9 µM.
With `O=c1[nH]c(=O)n([C@H]2C[C@H](O)[C@@H](CO)S2)cc1C(F)(F)F` the CC50 at 72 h [1] was greater than 100 µM, the IC50 (HFF) was 0.1 µM and the Ratio CC50/EC50 [2] was greater than 330. It also gave an EC50 (Human alphaherpesvirus 2 [3]) of 0.3 µM.
`Nc1nc2c(ncn2COC(CO)CO)c(=O)[nH]1` [GANCICLOVIR] gave an EC50 (Human betaherpesvirus 5 [16]) of 9.8 µM, an EC50 (Human betaherpesvirus 5 [17]) of 3.3 µM and an EC50 (Human betaherpesvirus 5 [18]) of 44 µM. The EC50 (Human betaherpesvirus 5 [19]) was 230 µM, the EC50 (Human betaherpesvirus 5 [20]) was 15 µM and the EC50 (Human betaherpesvirus 5 [21]) was 53 µM. For the same molecule, the EC50 (Human betaherpesvirus 5 [22]) was 7.2 µM.
In the case of `O=c1[nH]c(=O)n([C@H]2C[C@H](O)[C@@H](CO)S2)cc1Br`, the CC50 at 72 h [1] is reported as greater than 100 µM, the Ratio CC50/EC50 [2] is reported as greater than 21 and the EC50 (Human alphaherpesvirus 2 [3]) is reported as 4.8 µM.
For `O=c1[nH]c(=O)n([C@H]2C[C@H](O)[C@@H](CO)O2)cc1I` [IDOXURIDINE], the EC50 (Human alphaherpesvirus 2 [8]) was greater than 100 µM, the “Ratio EC50” value (Human alphaherpesvirus 2 [11]) was 42 and the EC50 (Human alphaherpesvirus 2 [12]) was 78 µM. It also gave an EC50 (Human alphaherpesvirus 2 [3]) of 2.4 µM.
For `Cc1cn([C@H]2C[C@H](O)[C@@H](CO)S2)c(=O)[nH]c1=O` [4'-THIOTHYMIDINE], the CC50 at 72 h [1] was greater than 100 µM, the IC50 (HFF) was less than 0.03 µM and the Ratio CC50/EC50 [2] was greater than 500. The EC50 (Human alphaherpesvirus 2 [3]) was 0.2 µM.
In the case of `O=C(O)P(=O)(O)O` [FOSCARNET], the EC50 (Human alphaherpesvirus 2 [8]) is reported as 403 µM, the “Ratio EC50” value (Human alphaherpesvirus 2 [11]) is reported as 0.66 and the EC50 (Human alphaherpesvirus 2 [12]) is reported as 389 µM. For the same molecule, the EC50 (Human alphaherpesvirus 2 [3]) was 670 µM.
Molecule `Nc1ccn(C[C@@H](CO)OCP(=O)(O)O)c(=O)n1.O.O` [CIDOFOVIR] has an EC50 [23] of 2.7 µM, an EC50 (Human gammaherpesvirus 4) of 0.48 µM and a CC50 at 72 h [1] greater than 100 µM. It also gave an EC50 (Human alphaherpesvirus 3) of 0.5 µM, an EC50 (Human alphaherpesvirus 1 [24]) of 5.5 µM and an EC50 (Human alphaherpesvirus 2 [8]) of 4.7 µM. For the same molecule, the “Ratio EC50” value (Human alphaherpesvirus 2 [11]) was 1.3, the EC50 (Human gammaherpesvirus 8) was 0.064 µM and the EC50 (Human betaherpesvirus 5 [25]) was 0.4 µM. For the same molecule, the EC50 (Human alphaherpesvirus 2 [12]) was 1.2 µM, the EC50 (Human alphaherpesvirus 2 [3]) was 9.5 µM and the EC50 (Human alphaherpesvirus 2 [26]) was 5.1 µM.

From ChEMBL document CHEMBL1649277, “Inhibition of herpesvirus replication by 5-substituted 4'-thiopyrimidine nucleosides” (Antimicrob Agents Chemother, 2009)
